BindingDB's records for doi:10.1021/np070447m (2008)
pIC50: −log10 of the molar value.

Tests used:
[1] = target: RAC-alpha serine/threonine-protein kinase (Homo sapiens, UniProt P31749); experiment: Inhibition of recombinant AKT1
Procedure, shortened: (§1)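 Purified recombinant kinase, 50 µL reaction. 1 µM [γ-33P]-ATP with substrate; compound added in 10% DMSO. Tested over several concentrations; IC50 in g/mL.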

[2] = target: Focal adhesion kinase 1 (Homo sapiens, UniProt Q05397); experiment: Inhibition of recombinant FAK
[3] = target: Vascular endothelial growth factor receptor 2 (Homo sapiens, UniProt P35968); experiment: Inhibition of recombinant VEGFR2; procedure, shortened: as §1
[4] = target: Aurora kinase B (Homo sapiens, UniProt Q96GD4); experiment: Inhibition of recombinant Aurora B; procedure, shortened: as §1
[5] = target: Casein kinase II subunit alpha (Homo sapiens, UniProt P68400); experiment: Inhibition of recombinant CK2alpha1; procedure, shortened: as §1
[6] = target: T1, NUAK family SNF1-like kinase 1 (Homo sapiens, UniProt O60285); experiment: Inhibition of recombinant ARK5
T1 sequence (O60285 whole entry): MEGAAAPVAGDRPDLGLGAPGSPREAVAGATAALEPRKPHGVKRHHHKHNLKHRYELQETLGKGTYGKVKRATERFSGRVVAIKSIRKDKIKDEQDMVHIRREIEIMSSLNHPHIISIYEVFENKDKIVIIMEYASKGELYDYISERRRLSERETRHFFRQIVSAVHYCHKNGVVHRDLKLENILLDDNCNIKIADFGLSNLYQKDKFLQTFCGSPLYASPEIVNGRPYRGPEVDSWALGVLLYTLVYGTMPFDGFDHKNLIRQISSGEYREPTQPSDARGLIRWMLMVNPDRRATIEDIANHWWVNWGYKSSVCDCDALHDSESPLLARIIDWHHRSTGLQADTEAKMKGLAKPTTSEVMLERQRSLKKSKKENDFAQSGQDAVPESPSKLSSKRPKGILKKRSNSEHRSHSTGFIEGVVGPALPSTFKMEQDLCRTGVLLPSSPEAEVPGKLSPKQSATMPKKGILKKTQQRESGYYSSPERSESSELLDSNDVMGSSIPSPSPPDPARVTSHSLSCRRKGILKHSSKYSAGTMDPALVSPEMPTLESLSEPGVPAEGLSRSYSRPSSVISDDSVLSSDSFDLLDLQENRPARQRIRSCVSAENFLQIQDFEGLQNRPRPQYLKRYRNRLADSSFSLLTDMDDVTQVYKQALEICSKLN

[7] = target: Vascular endothelial growth factor receptor 3 (Homo sapiens, UniProt P35916); experiment: Inhibition of recombinant VEGFR3; procedure, shortened: as §1
[8] = target: Proto-oncogene tyrosine-protein kinase Src (Homo sapiens, UniProt P12931); experiment: Inhibition of recombinant SRC; procedure, shortened: as §1
[9] = target: Cyclin-dependent kinase 2 (Homo sapiens, UniProt P24941); experiment: Inhibition of recombinant CDK2/CycA; procedure, shortened: as §1
[10] = target: T2, Aurora kinase A (Homo sapiens, UniProt O14965); experiment: Inhibition of recombinant Aurora A; procedure, shortened: as §1
T2 sequence (O14965 whole entry): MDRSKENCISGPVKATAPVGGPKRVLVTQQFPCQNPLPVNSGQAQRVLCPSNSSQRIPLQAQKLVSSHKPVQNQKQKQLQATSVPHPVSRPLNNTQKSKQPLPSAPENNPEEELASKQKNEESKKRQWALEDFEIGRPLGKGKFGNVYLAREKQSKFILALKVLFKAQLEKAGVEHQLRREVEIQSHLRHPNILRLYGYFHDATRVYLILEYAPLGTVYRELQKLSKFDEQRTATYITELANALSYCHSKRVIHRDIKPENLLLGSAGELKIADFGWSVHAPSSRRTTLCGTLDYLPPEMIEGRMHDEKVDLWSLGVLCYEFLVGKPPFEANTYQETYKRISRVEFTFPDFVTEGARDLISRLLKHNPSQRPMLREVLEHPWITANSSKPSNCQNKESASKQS

[11] = target: T3, Receptor-type tyrosine-protein kinase FLT3 (Homo sapiens, UniProt P36888); experiment: Inhibition of recombinant FLT3; procedure, shortened: as §1
T3 sequence (P36888 whole entry): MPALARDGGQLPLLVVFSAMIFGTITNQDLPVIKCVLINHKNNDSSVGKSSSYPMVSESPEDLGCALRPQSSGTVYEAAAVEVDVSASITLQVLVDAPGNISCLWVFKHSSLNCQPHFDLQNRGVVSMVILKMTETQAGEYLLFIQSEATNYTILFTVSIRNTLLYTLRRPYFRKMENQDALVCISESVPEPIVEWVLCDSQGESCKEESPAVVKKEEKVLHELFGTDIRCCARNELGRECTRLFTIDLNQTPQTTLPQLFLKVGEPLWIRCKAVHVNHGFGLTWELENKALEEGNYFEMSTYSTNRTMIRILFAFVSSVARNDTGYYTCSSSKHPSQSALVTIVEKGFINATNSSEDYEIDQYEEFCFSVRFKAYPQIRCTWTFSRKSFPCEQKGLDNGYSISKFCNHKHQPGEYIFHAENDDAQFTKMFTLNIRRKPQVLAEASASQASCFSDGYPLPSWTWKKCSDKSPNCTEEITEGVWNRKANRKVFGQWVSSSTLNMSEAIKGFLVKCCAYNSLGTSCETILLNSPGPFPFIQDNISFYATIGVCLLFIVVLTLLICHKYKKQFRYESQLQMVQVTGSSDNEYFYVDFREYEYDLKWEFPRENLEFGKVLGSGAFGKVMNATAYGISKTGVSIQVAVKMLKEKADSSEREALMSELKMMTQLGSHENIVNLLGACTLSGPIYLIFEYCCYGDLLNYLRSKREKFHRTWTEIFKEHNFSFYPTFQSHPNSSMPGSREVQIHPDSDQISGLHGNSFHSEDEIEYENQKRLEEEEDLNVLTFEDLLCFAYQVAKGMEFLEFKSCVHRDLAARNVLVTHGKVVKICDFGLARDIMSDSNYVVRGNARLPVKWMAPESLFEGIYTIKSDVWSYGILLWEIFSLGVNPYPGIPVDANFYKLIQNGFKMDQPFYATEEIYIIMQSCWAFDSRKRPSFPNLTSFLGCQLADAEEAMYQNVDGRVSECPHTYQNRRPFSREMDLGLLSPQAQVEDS

Chain of Vascular endothelial growth factor receptor 2 (P35968 whole entry): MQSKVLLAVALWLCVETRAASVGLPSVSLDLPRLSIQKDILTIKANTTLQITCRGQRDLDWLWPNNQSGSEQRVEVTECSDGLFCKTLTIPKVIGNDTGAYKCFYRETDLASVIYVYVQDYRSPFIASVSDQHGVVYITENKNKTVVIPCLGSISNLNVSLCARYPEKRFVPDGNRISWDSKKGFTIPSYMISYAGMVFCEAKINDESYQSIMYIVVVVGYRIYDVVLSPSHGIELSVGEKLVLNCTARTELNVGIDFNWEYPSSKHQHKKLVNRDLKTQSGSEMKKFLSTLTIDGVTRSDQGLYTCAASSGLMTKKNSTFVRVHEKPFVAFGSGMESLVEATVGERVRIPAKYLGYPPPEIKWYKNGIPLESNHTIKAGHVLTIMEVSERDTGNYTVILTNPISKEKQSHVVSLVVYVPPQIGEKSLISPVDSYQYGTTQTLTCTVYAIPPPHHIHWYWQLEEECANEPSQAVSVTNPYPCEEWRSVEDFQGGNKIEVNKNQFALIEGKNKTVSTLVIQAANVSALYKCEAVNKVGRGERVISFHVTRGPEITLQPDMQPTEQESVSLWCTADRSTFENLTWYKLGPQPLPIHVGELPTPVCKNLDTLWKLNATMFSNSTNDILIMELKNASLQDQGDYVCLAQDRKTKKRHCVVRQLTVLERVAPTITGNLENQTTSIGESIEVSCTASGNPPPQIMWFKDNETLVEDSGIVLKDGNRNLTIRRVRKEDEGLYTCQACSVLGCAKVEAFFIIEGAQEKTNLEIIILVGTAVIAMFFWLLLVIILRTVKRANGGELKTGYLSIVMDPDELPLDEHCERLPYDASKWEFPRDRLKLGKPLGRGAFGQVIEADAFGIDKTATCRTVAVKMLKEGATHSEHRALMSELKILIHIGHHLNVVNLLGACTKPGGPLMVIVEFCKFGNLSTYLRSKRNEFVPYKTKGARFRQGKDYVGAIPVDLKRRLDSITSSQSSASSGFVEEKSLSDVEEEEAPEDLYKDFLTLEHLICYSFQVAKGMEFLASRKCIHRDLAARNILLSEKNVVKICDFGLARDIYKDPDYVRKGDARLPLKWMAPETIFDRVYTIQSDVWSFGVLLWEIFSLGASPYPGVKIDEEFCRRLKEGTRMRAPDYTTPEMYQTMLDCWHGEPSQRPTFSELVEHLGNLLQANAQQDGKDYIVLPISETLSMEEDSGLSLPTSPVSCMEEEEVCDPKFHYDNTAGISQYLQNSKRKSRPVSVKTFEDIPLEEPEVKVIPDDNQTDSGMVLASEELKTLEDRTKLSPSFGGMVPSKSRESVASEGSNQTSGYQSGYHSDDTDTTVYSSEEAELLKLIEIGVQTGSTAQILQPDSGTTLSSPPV
Chain of Proto-oncogene tyrosine-protein kinase Src (P12931 2-536 limits assumed): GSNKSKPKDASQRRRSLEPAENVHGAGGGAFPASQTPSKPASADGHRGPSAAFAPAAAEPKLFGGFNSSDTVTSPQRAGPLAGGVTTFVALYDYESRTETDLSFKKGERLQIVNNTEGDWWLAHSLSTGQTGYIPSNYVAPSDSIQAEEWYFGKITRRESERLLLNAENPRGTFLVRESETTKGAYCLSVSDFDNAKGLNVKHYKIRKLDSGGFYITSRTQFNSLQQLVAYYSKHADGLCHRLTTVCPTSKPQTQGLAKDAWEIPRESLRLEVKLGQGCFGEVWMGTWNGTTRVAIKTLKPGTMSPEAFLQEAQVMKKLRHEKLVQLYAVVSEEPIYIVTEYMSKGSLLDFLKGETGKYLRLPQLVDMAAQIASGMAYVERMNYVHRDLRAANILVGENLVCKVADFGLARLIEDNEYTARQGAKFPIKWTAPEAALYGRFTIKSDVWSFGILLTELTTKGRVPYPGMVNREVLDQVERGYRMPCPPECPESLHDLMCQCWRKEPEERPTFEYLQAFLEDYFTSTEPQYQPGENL
Chain of Vascular endothelial growth factor receptor 3 (P35916 whole entry): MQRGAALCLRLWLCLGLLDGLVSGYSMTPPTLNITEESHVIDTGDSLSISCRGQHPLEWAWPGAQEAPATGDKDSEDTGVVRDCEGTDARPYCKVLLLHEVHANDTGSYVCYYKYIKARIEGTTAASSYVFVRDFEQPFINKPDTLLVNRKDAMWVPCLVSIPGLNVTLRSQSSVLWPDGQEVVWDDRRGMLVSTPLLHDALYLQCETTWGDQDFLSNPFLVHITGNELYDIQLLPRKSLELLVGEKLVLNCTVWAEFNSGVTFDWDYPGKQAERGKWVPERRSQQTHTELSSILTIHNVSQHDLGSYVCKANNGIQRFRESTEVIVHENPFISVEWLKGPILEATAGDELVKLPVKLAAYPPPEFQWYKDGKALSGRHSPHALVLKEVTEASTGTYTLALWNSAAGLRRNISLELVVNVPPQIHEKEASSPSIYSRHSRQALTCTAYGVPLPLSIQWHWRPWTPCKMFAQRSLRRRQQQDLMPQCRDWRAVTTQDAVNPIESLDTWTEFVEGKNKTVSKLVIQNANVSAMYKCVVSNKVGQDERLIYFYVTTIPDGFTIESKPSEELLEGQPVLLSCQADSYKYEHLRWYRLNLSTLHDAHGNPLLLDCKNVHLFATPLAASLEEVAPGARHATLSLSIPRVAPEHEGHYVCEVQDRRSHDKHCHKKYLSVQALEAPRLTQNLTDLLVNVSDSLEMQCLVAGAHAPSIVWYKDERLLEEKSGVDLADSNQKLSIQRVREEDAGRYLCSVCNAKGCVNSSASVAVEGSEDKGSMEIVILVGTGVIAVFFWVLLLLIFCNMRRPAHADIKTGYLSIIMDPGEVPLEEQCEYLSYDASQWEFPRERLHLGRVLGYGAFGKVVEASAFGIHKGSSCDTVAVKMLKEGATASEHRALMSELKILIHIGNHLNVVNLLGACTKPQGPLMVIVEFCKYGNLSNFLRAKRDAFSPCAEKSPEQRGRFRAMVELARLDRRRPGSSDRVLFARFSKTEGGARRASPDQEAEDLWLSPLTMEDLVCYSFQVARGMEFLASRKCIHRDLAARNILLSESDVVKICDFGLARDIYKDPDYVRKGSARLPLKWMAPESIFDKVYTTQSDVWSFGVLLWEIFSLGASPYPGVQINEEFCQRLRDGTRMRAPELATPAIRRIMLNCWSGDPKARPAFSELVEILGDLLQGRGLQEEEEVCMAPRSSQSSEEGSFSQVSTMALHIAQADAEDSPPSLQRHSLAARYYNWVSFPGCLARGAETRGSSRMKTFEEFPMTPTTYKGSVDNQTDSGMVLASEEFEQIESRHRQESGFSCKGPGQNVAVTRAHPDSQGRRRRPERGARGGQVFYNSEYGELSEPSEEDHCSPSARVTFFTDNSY
Chain of RAC-alpha serine/threonine-protein kinase (P31749 whole entry): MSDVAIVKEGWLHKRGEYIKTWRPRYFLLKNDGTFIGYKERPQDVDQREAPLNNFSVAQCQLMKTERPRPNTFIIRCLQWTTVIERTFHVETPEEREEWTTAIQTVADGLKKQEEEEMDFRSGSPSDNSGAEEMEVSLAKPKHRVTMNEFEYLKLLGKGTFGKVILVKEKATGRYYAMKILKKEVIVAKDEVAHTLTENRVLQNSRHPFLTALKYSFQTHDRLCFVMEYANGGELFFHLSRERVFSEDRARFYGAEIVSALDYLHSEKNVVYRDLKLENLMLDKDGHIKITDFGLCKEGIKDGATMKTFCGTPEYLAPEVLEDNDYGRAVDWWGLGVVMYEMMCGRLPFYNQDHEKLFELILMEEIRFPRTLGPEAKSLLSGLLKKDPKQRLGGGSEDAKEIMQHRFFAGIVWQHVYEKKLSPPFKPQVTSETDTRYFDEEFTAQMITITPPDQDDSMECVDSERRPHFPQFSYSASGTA
Chain of Focal adhesion kinase 1 (Q05397 whole entry): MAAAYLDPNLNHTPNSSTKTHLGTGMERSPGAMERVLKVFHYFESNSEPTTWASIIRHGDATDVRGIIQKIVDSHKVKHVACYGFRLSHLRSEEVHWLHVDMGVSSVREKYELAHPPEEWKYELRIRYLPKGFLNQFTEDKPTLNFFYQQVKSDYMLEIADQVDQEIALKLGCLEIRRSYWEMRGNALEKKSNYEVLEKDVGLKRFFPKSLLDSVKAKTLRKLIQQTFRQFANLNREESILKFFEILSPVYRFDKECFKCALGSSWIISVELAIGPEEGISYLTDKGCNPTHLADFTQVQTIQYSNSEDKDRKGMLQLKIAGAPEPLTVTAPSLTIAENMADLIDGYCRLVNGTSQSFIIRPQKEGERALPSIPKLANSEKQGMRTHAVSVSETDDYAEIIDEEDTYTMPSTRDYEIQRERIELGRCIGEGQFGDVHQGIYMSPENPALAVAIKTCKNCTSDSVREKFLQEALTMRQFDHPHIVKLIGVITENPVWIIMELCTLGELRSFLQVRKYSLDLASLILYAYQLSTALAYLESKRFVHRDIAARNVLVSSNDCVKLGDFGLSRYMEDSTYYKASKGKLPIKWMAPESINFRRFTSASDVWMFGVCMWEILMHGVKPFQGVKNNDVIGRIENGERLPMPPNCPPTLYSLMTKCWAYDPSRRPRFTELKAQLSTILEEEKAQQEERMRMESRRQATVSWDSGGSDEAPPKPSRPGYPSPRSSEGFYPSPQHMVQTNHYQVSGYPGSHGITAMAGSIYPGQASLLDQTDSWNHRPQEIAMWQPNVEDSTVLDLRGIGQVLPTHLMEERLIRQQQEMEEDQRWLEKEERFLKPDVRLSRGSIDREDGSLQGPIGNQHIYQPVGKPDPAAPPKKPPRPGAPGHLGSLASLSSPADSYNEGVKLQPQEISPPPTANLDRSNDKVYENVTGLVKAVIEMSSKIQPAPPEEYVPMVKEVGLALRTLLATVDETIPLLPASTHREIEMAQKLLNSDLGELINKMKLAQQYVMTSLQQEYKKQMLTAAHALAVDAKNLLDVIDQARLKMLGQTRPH

Row | Compound | pIC50 [1] | pIC50 [2] | pIC50 [3] | pIC50 [4] | pIC50 [5] | pIC50 [6] | pIC50 [7] | pIC50 [8] | pIC50 [9] | pIC50 [10] | pIC50 [11]
1 | COc1cc(O)c2c(c1)-c1cc(O)c(O)cc1COC2=O [Alterlactone] | < 4.46 | < 4.46 | < 4.46 | < 4.46 | < 4.46 | < 4.46 | < 4.46 | < 4.46 | < 4.46 | < 4.46 | < 4.46
2 | COc1cc(O)c2c(c1)C1(OC2=O)C(=O)C(=O)CC1C (configuration not stated) [TALAROFLAVONE] | < 4.44 | < 4.44 | < 4.44 | < 4.44 | < 4.44 | < 4.44 | < 4.44 | < 4.44 | < 4.44 | < 4.44 | < 4.44
